Experimental data as given in ChEMBL document CHEMBL4689842, “EUbOPEN Chemogenomics Library wave 1” (2021).
Where “and” joins values, the source holds several entries; their conditions need not be identical. Identical values can stand only once.

Test system: U2OS
Assay: Multiplex assay against U2OS
Format: toxicity, cell-based
Details: human
Procedure, shortened: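 Compound was added to live cells that had been stained at seeding with Hoechst33342, BioTracker Green Microtubule Cytoskeleton Dye, MitoTracker Red and Annexin V Alexa Fluor 680, and imaging followed on a CQ1 microscope at 37°C and 5% CO2. CellPathfinder machine-learning gating divided cells into Hoechst high-intensity objects or normal cells, normal cells into healthy, pyknosed or fragmented nuclei, and pyknosed cells into mitotic or apoptotic. Tubulin, mitochondrial-mass and membrane-permeability phenotypes are per cents of healthy-nucleus cells.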

[1] = 12 h, 1 µM, compound concentration 1 uM, replicate 1
[2] = 12 h, 1 µM, compound concentration 1 uM, replicate 2
[3] = 12 h, 10 µM, compound concentration 10 uM, replicate 1
[4] = 12 h, 10 µM, compound concentration 10 uM, replicate 2
[5] = 24 h, 1 µM, compound concentration 1 uM, replicate 1
[6] = 24 h, 1 µM, compound concentration 1 uM, replicate 2
[7] = 24 h, 10 µM, compound concentration 10 uM, replicate 1
[8] = 24 h, 10 µM, compound concentration 10 uM, replicate 2
[9] = 48 h, 10 µM, compound concentration 10 uM, replicate 1
[10] = 48 h, 10 µM, compound concentration 10 uM, replicate 2

Question: What does the source list for CN[C@@H]1C[C@H]2O[C@@](C)([C@@H]1OC)n1c3ccccc3c3c4c(c5c6ccccc6n2c5c31)C(=O)NC4 [STAUROSPORINE]?
Answer: Population Apoptotic (%) [1]: 53%; Population Fragmented Nuclei (%) [1]: 47%; Population Healthy Nuclei (%) [1]: 12%; Population Hoechst High Intensity Objects (%) [1]: 4%; Population Membrane Permeable-Phenotype (%) [1]: 89%; Population Mitochondria Different-Phenotype (%) [1]: 57%; Population Mitotic Cells (%) [1]: 46%; Population Normal (%) [1]: 95%; Population Pyknosed Nuclei (%) [1]: 40%; Population Tubulin-Different-Phenotype (%) [1]: 89%; Population Apoptotic (%) [2]: 62%; Population Fragmented Nuclei (%) [2]: 65%; Population Healthy Nuclei (%) [2]: 3%; Population Hoechst High Intensity Objects (%) [2]: 7%; Population Membrane Permeable-Phenotype (%) [2]: 100%; Population Mitochondria Different-Phenotype (%) [2]: 83%; Population Mitotic Cells (%) [2]: 37%; Population Normal (%) [2]: 92%; Population Pyknosed Nuclei (%) [2]: 30%; Population Tubulin-Different-Phenotype (%) [2]: 91%; Population Apoptotic (%) [3]: 51% and 87% and 83%; Population Fragmented Nuclei (%) [3]: 45% and 41% and 40%; Population Healthy Nuclei (%) [3]: 5% and 0% and 1%; Population Hoechst High Intensity Objects (%) [3]: 6% and 7% and 3%; Population Membrane Permeable-Phenotype (%) [3]: 94% and 100% and 71%; Population Mitochondria Different-Phenotype (%) [3]: 50% and 100% and 85%; Population Normal (%) [3]: 93% and 92% and 96%; Population Pyknosed Nuclei (%) [3]: 48% and 57% and 58%; Population Tubulin-Different-Phenotype (%) [3]: 94% and 100%; Population Apoptotic (%) [4]: 86% and 56% and 73%; Population Fragmented Nuclei (%) [4]: 26% and 64% and 42%; Population Healthy Nuclei (%) [4]: 15% and 6% and 12%; Population Hoechst High Intensity Objects (%) [4]: 15% and 8%; Population Membrane Permeable-Phenotype (%) [4]: 95% and 84%; Population Mitochondria Different-Phenotype (%) [4]: 75% and 71% and 84%; Population Normal (%) [4]: 84% and 91%; Population Pyknosed Nuclei (%) [4]: 29% and 45%; Population Tubulin-Different-Phenotype (%) [4]: 91% and 92%; Population Apoptotic (%) [5]: 93%; Population Fragmented Nuclei (%) [5]: 34%; Population Healthy Nuclei (%) [5]: 22%; Population Hoechst High Intensity Objects (%) [5]: 14%; Population Membrane Permeable-Phenotype (%) [5]: 96%; Population Mitochondria Different-Phenotype (%) [5]: 56%; Population Mitotic Cells (%) [5]: 6%; Population Normal (%) [5]: 85%; Population Pyknosed Nuclei (%) [5]: 42%; Population Tubulin-Different-Phenotype (%) [5]: 92%; Population Apoptotic (%) [6]: 94%; Population Fragmented Nuclei (%) [6]: 58%; Population Healthy Nuclei (%) [6]: 10%; Population Hoechst High Intensity Objects (%) [6]: 13%; Population Membrane Permeable-Phenotype (%) [6]: 95%; Population Mitochondria Different-Phenotype (%) [6]: 66%; Population Mitotic Cells (%) [6]: 5%; Population Normal (%) [6]: 86%; Population Pyknosed Nuclei (%) [6]: 31%; Population Tubulin-Different-Phenotype (%) [6]: 91%; Population Apoptotic (%) [7]: 93% and 90% and 94%; Population Fragmented Nuclei (%) [7]: 48% and 46% and 38%; Population Healthy Nuclei (%) [7]: 0% and 15%; Population Hoechst High Intensity Objects (%) [7]: 5% and 11%; Population Mitochondria Different-Phenotype (%) [7]: 50% and 45%; Population Mitotic Cells (%) [7]: 6% and 9% and 5%; Population Normal (%) [7]: 94% and 88%; Population Pyknosed Nuclei (%) [7]: 50% and 52% and 45%; Population Tubulin-Different-Phenotype (%) [7]: 50% and 100% and 94%; Population Apoptotic (%) [8]: 88% and 96% and 77%; Population Hoechst High Intensity Objects (%) [8]: 27% and 26%; Population Membrane Permeable-Phenotype (%) [8]: 95% and 92%; Population Mitochondria Different-Phenotype (%) [8]: 95% and 69% and 92%; Population Normal (%) [8]: 72% and 73%; Population Pyknosed Nuclei (%) [8]: 36% and 23% and 38%; Population Tubulin-Different-Phenotype (%) [8]: 95% and 92%; Population Apoptotic (%) [9]: 95%; Population Fragmented Nuclei (%) [9]: 51% and 55%; Population Healthy Nuclei (%) [9]: 0%; Population Hoechst High Intensity Objects (%) [9]: 7% and 11%; Population Mitochondria Different-Phenotype (%) [9]: 66% and 100%; Population Mitotic Cells (%) [9]: 4%; Population Normal (%) [9]: 92% and 88%; Population Pyknosed Nuclei (%) [9]: 47% and 43%; Population Tubulin-Different-Phenotype (%) [9]: 100%; Population Apoptotic (%) [10]: 89% and 100%; Population Fragmented Nuclei (%) [10]: 22% and 13%; Population Healthy Nuclei (%) [10]: 49% and 56%; Population Hoechst High Intensity Objects (%) [10]: 18% and 25%; Population Mitochondria Different-Phenotype (%) [10]: 96% and 92%; Population Mitotic Cells (%) [10]: 10% and 0%; Population Normal (%) [10]: 81% and 74%; Population Pyknosed Nuclei (%) [10]: 28% and 30%; Population Tubulin-Different-Phenotype (%) [10]: 96% and 92%
